These results are taken from PMC4604364 (Antimicrobial Agents and Chemotherapy, 2015).

In brackets after ≈: the same amount, converted by molar mass.

For data set [1], the system named is S. pneumoniae 157E (wild type, tetracycline susceptible). Put plainly: Microdilution MIC, S. pneumoniae wild type. In kind it is cell-based. Particulars: Streptococcus pneumoniae, read-out: MIC, S. pneumoniae wild type.
Data set [2] has as its system S. pneumoniae ATCC 700905 (ribosome protection, Tet M). Nature of the data set: Microdilution MIC, S. pneumoniae Tet M. It is filed as cell-based. Particulars: Streptococcus pneumoniae, ATCC700905, read-out: MIC, S. pneumoniae Tet M.
Data set [3] is described as follows: Pharmacokinetics in nonhuman primates. It is filed as in vivo, Cynomolgus monkeys. Particulars: for AUC / Cmax / Tmax / half-life / bioavailability: cynomolgus monkey, plasma. The procedure, abridged:
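Cynomolgus monkeys were dosed intravenously (infusion ending at 0.25 h) or orally. Plasma was sampled predose and at 0.25, 0.5, 1, 3, 5, 7, 16 and 24 h. Protein was precipitated with acetonitrile containing 0.1% formic acid, then centrifuged. The supernatant was dried, reconstituted in methanol-water (1:1) and quantified by LC-MS/MS. PK parameters came from noncompartmental analysis.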

Data set [4] deals with S. aureus MRSA 5 (Tet M). Put plainly: Serum MIC, S. aureus MRSA 5. In kind it is cell-based. Particulars: Staphylococcus aureus, read-out: S. aureus MRSA 5 (Tet M) serum MIC, None.
Data set [5] relates to E. faecalis JH2-2(pAM211) (ribosome protection, Tet M). Nature of the data set: Microdilution MIC, E. faecalis Tet M. It is filed as cell-based. Particulars: Enterococcus faecalis, read-out: MIC, E. faecalis Tet M. Background: In broth dilution the organism is exposed to a series of concentrations in liquid medium.
The test system of data set [6] is S. aureus MRSA 5 (MRSA, ribosome protection, Tet M). Nature of the data set: Microdilution MIC, S. aureus Tet M. In kind it is cell-based. Particulars: Staphylococcus aureus, read-out: MIC, S. aureus Tet M.
The subject of data set [7] is S. aureus RN450 (wild type, tetracycline susceptible). Nature of the data set: Microdilution MIC, S. aureus wild type. It is filed as cell-based. Particulars: Staphylococcus aureus, read-out: MIC, S. aureus wild type.
Data set [8] deals with Gram-positive screening panel organisms (S. aureus, Enterococcus spp., S. pneumoniae). Nature of the data set: MIC ranges over the Gram-positive screening panel. Particulars: read-out: MIC range against resistant organisms. It is filed as cell-based.
The test system of data set [9] is E. faecalis JH2-2(pMV158) (tetracycline efflux, Tet L). Nature of the data set: Microdilution MIC, E. faecalis Tet L. It is filed as cell-based. Particulars: Enterococcus faecalis, read-out: MIC, E. faecalis Tet L.
In data set [10] the test system is E. faecalis JH2-2 (wild type, tetracycline susceptible). Nature of the data set: Microdilution MIC, E. faecalis wild type. It is filed as cell-based. Particulars: Enterococcus faecalis, read-out: MIC, E. faecalis wild type.
In data set [11] the test system is S. aureus RN4250 (tetracycline efflux, Tet K). Put plainly: Microdilution MIC, S. aureus Tet K. Particulars: Staphylococcus aureus, read-out: MIC, S. aureus Tet K. In kind it is cell-based.
Data set [12] has as its system E. faecium 494 (Tet M plus Tet L). Nature of the data set: Microdilution MIC, E. faecium Tet M + L. Particulars: Enterococcus faecium, read-out: MIC, E. faecium Tet M + L. It is filed as cell-based.
Data set [13] relates to S. aureus MRSA 5 (Tet M). Put plainly: S. aureus MRSA 5 thigh wound infection model in mice. It is filed as in vivo. Particulars: 24 h after single subcutaneous injection of 20 mg/kg.

Broadly, the MIC is the lowest concentration that inhibits growth of the organism. For orientation: AUC means the area under the concentration-time curve, a measure of exposure. The Cmax is the peak of the concentration-time curve. For orientation: Tmax means the time at which the peak concentration occurs. In general, half-life refers to how long it takes for the measured level to halve. By bioavailability is commonly meant dose-corrected exposure relative to a reference, in per cent. Low readings indicate poor availability, high ones good availability. For the compound `CN(C)c1cc(CNCC(C)(C)C)c(O)c2c1C[C@H]1C[C@H]3[C@H](N(C)C)C(O)=C(C(N)=O)C(=O)[C@@]3(O)C(O)=C1C2=O` [Compound 27, 9-neopentylaminomethylminocycline], the MIC in [1] is less than 0.06 mg/L; in data set [2], less than 0.06 mg/L; in [4] it was 0.25 mg/L (≈ 0.449 µM); in data set [5], 0.5 mg/L (≈ 0.898 µM); in data set [6], 0.25 mg/L (≈ 0.449 µM); in data set [7], 0.25 mg/L (≈ 0.449 µM). Moreover, the MIC in data set [8] was 0.06 to 0.5 mg/L (≈ 0.108 to 0.898 µM); in [9], 0.5 mg/L (≈ 0.898 µM); in [10] it was 0.25 mg/L (≈ 0.449 µM); in data set [11], 0.25 mg/L (≈ 0.449 µM); in data set [12], 0.5 mg/L. Moreover, the “tolerability after intravenous infusion” value in data set [3] (Cynomolgus monkeys) is listed as “well tolerated”. The AUC in [3] (iv, 2.6 mg/kg) was 9 µg·h/mL; in data set [3] (po, 5 mg/kg) it was 5.3 µg·h/mL. Also, the Cmax in [3] (iv, 2.6 mg/kg) is 1.88 µg/mL; in data set [3] (po, 5 mg/kg), 0.41 µg/mL. The Tmax in data set [3] (iv, 2.6 mg/kg) turned out to be 0.2 h; in data set [3] (po, 5 mg/kg), 2.3 h. Besides, the half-life in [3] (iv, 2.6 mg/kg) is 14.4 h; in data set [3] (po, 5 mg/kg), 11.1 h. The compound further registered a bioavailability in data set [3] (po, 5 mg/kg) of 31%. Also, the “oral plasma exposure relative to tigecycline” value in [3] (oral administration, monkeys) was found to be 10 fold. Besides, the “reduction of colony count relative to untreated control animals” value in data set [13] is 2.49 to 3.11 log10.

Consider `CN(C)c1ccc(O)c2c1C[C@H]1C[C@H]3[C@H](N(C)C)C(O)=C(C(N)=O)C(=O)[C@@]3(O)C(O)=C1C2=O` [Minocycline, minocycline], for which the MIC was less than 0.06 mg/L in data set [1]; 8 mg/L (≈ 17.5 µM) in [2]; 2 mg/L (≈ 4.37 µM) in data set [4]; 16 mg/L (≈ 35 µM) in [5]; 2 mg/L (≈ 4.37 µM) in data set [6]; 0.25 mg/L (≈ 0.546 µM) in data set [7]. Further, the MIC in data set [9] worked out at 0.5 mg/L (≈ 1.09 µM); in data set [10], 0.5 mg/L (≈ 1.09 µM); in data set [11] it was 0.5 mg/L (≈ 1.09 µM); in data set [12], 16 mg/L. Besides, the AUC in [3] (iv, 5 mg/kg) was 27.6 µg·h/mL; in data set [3] (po, 5 mg/kg) it was 22.1 µg·h/mL. The Cmax in [3] (iv, 5 mg/kg) was 14.8 µg/mL; in data set [3] (po, 5 mg/kg), 2.2 µg/mL. Further, the Tmax came out at 0.1 h in data set [3] (iv, 5 mg/kg) and 3 h in data set [3] (po, 5 mg/kg). Besides, the half-life in data set [3] (iv, 5 mg/kg) was 10.4 h; in [3] (po, 5 mg/kg) it was 7 h. Besides, the bioavailability in data set [3] (po, 5 mg/kg) is 80%. Further, the “reduction of colony count relative to untreated control animals” value in [13] is 0.98 log10.

Regarding `CN(C)[C@@H]1C(O)=C(C(N)=O)C(=O)[C@@]2(O)C(O)=C3C(=O)c4c(O)cccc4[C@@](C)(O)[C@H]3C[C@@H]12` [Tetracycline, tetracycline], the MIC is less than 0.06 mg/L in data set [1]; 32 mg/L (≈ 72 µM) in data set [2]; more than 64 mg/L in data set [5]; 32 mg/L (≈ 72 µM) in data set [6]; less than 0.06 mg/L in data set [7]; 64 mg/L (≈ 144 µM) in data set [9]. Besides, the results for the MIC in [10], in data set [11] and in data set [12] were 0.25 mg/L (≈ 0.563 µM), more than 64 mg/L and more than 64 mg/L, respectively.

Turning to `CN(C)c1cc(NC(=O)CNC(C)(C)C)c(O)c2c1C[C@H]1C[C@H]3[C@H](N(C)C)C(O)=C(C(N)=O)C(=O)[C@@]3(O)C(O)=C1C2=O` [Tigecycline, tigecycline], the MIC in [1] was less than 0.06 mg/L; in data set [2], less than 0.06 mg/L; in data set [4], 0.25 mg/L (≈ 0.427 µM); in [5] it was 0.5 mg/L (≈ 0.854 µM); in data set [6], 0.25 mg/L (≈ 0.427 µM); in data set [7] it was 0.25 mg/L (≈ 0.427 µM). Also, the MIC in [9] came to 0.5 mg/L (≈ 0.854 µM); in data set [10] it was 0.5 mg/L (≈ 0.854 µM); in data set [11] it was 0.5 mg/L (≈ 0.854 µM); in [12] it was 0.5 mg/L. The AUC in data set [3] (iv, 5 mg/kg) turned out to be 16.3 µg·h/mL; in data set [3] (po, 5 mg/kg), 0.5 µg·h/mL. Besides, the Cmax in data set [3] (iv, 5 mg/kg) came to 23.2 µg/mL; in data set [3] (po, 5 mg/kg) it was 0.04 µg/mL. Further, the Tmax in data set [3] (iv, 5 mg/kg) amounted to 0.2 h; in [3] (po, 5 mg/kg) it was 4 h. Moreover, the half-life in [3] (iv, 5 mg/kg) is 10.9 h; in data set [3] (po, 5 mg/kg), 3.4 h. Moreover, in data set [3] (po, 5 mg/kg), the bioavailability is 3.1%.

For the compound `CN[C@H](CC(C)C)C(=O)N[C@H]1C(=O)N[C@@H](CC(N)=O)C(=O)N[C@H]2C(=O)N[C@H]3C(=O)N[C@H](C(=O)N[C@H](C(=O)O)c4cc(O)cc(O)c4-c4cc3ccc4O)[C@H](O)c3ccc(c(Cl)c3)Oc3cc2cc(c3O[C@@H]2O[C@H](CO)[C@@H](O)[C@H](O)[C@H]2O[C@H]2C[C@](C)(N)[C@H](O)[C@H](C)O2)Oc2ccc(cc2Cl)[C@H]1O` [Vancomycin], the MIC in [1] came to 0.25 mg/L (≈ 0.173 µM); in [2], 0.25 mg/L (≈ 0.173 µM); in [4], 0.5 mg/L (≈ 0.345 µM); in data set [5] it was 1 mg/L (≈ 0.69 µM); in data set [6], 0.5 mg/L (≈ 0.345 µM); in [7] it was 0.5 mg/L (≈ 0.345 µM). Also, the MIC in data set [9] was 1 mg/L (≈ 0.69 µM); in data set [10] it was 1 mg/L (≈ 0.69 µM); in data set [11], 0.25 mg/L (≈ 0.173 µM); in [12] it was more than 64 mg/L.
